Data: PMC2755653 (Journal of pharmaceutical sciences, 2009)

Tests used:
MDCKII-WT cells = test: Cellular accumulation of radiolabeled drug in MDCKII-WT cell monolayers; type: cell-based, canine; conditions: for increase in cellular accumulation compared to control: 0.03% w/w Pluronic P85 (CMC)
P-gp = P-gp (Homo sapiens, UniProt P08183); test: Cellular accumulation of radiolabeled drug in MDCKII-MDR1 cell monolayers; type: cell-based; conditions: for change in cellular accumulation at Pluronic P85 concentrations above the CMC / increase in cellular accumulation compared to control / change in cellular accumulation with Pluronic P85 up to the CMC / cellular accumulation at 0.5% w/w P85 versus control without P85: MDR1 cells; for (WT/MDR1) accumulation ratio: nelfinavir
[1] = cited from earlier work
[2] = Cell-free equilibrium dialysis with Pluronic P85; type: physicochemical; conditions: for time to equilibrium: equilibrium dialysis, MWCO 50,000 membrane, 37°C
Method in brief: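 Two-chamber dialysis across a 50,000 Da MWCO membrane at 37°C, stirred, in pH 7.4 HEPES/bicarbonate buffer. Radiolabeled test compound was in the donor and buffer in the receiver. Below CMC, P85 was on both sides. For micellar levels, the receiver held 0.025% w/w and the donor target plus 0.005% w/w. Free fraction was receiver/donor concentration; a transfer-rate model was fitted.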

[3] = at the CMC of Pluronic P85 (0.03% w/w; printed 0.035% w/w for nelfinavir)

P-gp, sequence (P08183 whole entry): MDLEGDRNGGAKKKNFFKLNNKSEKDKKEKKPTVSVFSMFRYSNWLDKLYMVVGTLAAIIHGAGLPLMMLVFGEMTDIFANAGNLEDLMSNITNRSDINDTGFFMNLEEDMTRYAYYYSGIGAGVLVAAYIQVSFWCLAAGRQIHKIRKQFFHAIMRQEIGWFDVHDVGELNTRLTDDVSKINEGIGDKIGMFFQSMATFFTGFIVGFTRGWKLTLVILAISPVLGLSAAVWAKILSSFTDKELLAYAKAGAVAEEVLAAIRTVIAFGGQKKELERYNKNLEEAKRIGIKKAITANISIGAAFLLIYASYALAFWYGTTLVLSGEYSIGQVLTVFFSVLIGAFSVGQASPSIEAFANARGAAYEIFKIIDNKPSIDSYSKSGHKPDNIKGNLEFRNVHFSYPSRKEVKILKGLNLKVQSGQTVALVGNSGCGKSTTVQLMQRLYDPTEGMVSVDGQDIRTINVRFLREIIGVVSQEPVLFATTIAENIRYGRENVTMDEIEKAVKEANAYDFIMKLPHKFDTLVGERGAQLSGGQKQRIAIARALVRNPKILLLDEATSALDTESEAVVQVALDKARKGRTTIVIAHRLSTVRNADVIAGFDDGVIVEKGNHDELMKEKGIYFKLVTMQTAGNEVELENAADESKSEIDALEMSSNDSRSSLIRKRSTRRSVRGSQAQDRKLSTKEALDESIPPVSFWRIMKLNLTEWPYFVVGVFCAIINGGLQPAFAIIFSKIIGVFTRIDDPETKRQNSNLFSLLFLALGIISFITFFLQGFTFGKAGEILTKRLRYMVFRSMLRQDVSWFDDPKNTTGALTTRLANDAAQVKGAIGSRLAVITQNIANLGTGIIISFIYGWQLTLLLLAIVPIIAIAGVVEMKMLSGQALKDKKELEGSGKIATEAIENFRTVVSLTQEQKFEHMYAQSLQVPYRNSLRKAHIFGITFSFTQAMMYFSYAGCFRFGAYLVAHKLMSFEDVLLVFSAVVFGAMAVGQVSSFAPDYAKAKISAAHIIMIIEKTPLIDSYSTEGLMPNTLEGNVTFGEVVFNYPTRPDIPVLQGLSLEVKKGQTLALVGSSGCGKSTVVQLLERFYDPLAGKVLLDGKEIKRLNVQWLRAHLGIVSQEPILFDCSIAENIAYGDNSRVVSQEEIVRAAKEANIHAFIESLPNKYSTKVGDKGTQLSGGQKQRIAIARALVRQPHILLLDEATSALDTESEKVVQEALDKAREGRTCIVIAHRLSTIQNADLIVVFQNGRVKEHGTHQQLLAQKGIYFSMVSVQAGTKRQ

Row | change in cellular accumulation at Pluronic P85 concentrations above the CMC (P-gp) | change in cellular accumulation with Pluronic P85 up to the CMC (P-gp) | equilibrium free fraction ([2]; 0.5% w/w Pluronic P85) | equilibrium free fraction ([2]; absence of Pluronic P85) | equilibrium free fraction [2, 3] | time to equilibrium [2] | cellular accumulation at 0.5% w/w P85 versus control without P85 (P-gp) | equilibrium free fraction ([2]; 0.1% w/w Pluronic P85) | drug free ([2]; 0.5% w/w Pluronic P85) | SMILES | change in cellular accumulation at Pluronic P85 concentrations above the CMC (MDCKII-WT cells) | increase in cellular accumulation compared to control (MDCKII-WT cells) | change in cellular accumulation with Pluronic P85 up to the CMC (MDCKII-WT cells) | cellular accumulation at 0.5% w/w P85 versus control without P85 (MDCKII-WT cells) | also measured
1 | significant only at 0.5% w/w | – | – | – | – | – | – | – | – | CC[C@]1(O)C[C@@H]2CN(CCc3c([nH]c4ccccc34)[C@@](C(=O)OC)(c3cc4c(cc3OC)N(C)[C@H]3[C@@](O)(C(=O)OC)[C@H](OC(C)=O)[C@]5(CC)C=CCN6CC[C@]43[C@@H]65)C2)C1 [vinblastine] | significant only at 0.5% w/w | 3 fold | – | – | increase in cellular accumulation compared to control (P-gp; 0.05% w/w Pluronic P85 (maximum)): 21 fold; increase in cellular accumulation compared to control (P-gp; 0.5% w/w Pluronic P85): 10 fold; log P [1]: 1.89
2 | decreased significantly | increased significantly | – | 0.953 ± 0.109 | 0.941 ± 0.045 | ~ 50 hrs | not statistically different | 0.194 ± 0.02 | 5% | Cc1c(O)cccc1C(=O)N[C@@H](CSc1ccccc1)[C@H](O)CN1C[C@H]2CCCC[C@H]2C[C@H]1C(=O)NC(C)(C)C [nelfinavir] | decreased significantly | 1.3 fold | no statistically significant enhancement | significantly lower than WT control | increase in cellular accumulation compared to control (P-gp; 0.03% w/w Pluronic P85): 6 fold; (WT/MDR1) accumulation ratio (P-gp; 0.03% w/w P85): 1.4; (WT/MDR1) accumulation ratio (P-gp; 0.5% w/w P85 (highest dose)): 1.23; (WT/MDR1) accumulation ratio (P-gp; absence of P85, 3 h accumulation): 6; drug free ([2]; 0.1% w/w Pluronic P85): 20%
3 | decline in accumulation | significant increase in accumulation | 0.068 ± 0.007 | 0.827 ± 0.114 | 0.744 ± 0.031 | – | not significantly different | – | 7% | CC(C)(C)NC(=O)[C@@H]1C[C@@H]2CCCC[C@@H]2CN1C[C@@H](O)[C@H](Cc1ccccc1)NC(=O)[C@H](CC(N)=O)NC(=O)c1ccc2ccccc2n1 [saquinavir] | decline in accumulation | – | significant increase in accumulation | not significantly different | –

The remaining lines, values behind:

Row | SMILES | change in cellular accumulation at Pluronic P85 concentrations above the CMC (P-gp) | change in cellular accumulation with Pluronic P85 up to the CMC (P-gp) | equilibrium free fraction ([2]; 0.5% w/w Pluronic P85) | equilibrium free fraction ([2]; absence of Pluronic P85) | equilibrium free fraction [2, 3] | time to equilibrium [2] | cellular accumulation at 0.5% w/w P85 versus control without P85 (P-gp) | equilibrium free fraction ([2]; 0.1% w/w Pluronic P85) | drug free ([2]; 0.5% w/w Pluronic P85) | change in cellular accumulation at Pluronic P85 concentrations above the CMC (MDCKII-WT cells) | increase in cellular accumulation compared to control (MDCKII-WT cells) | change in cellular accumulation with Pluronic P85 up to the CMC (MDCKII-WT cells) | cellular accumulation at 0.5% w/w P85 versus control without P85 (MDCKII-WT cells) | also measured
4 | COc1cc2c(cc1OC)CN(CCc1ccc(NC(=O)c3cccc4c(=O)c5cccc(OC)c5[nH]c34)cc1)CC2 [GF120918] | – | – | – | – | – | – | – | – | – | – | – | – | – | increase in nelfinavir accumulation compared to control (MDCKII-WT cells; highest concentration of GF120918 used): 5 fold; Emax (maximal effect on nelfinavir accumulation) (MDCKII-WT cells; sigmoid Emax model, mean ± SE): 4.76 ± 0.2 DPM normalized to stock / mg protein
5 | Nc1nc(NC2CC2)c2ncn([C@H]3C=C[C@@H](CO)C3)c2n1 [abacavir] | significant decline | significant increase | 0.871 ± 0.095 | 1.057 ± 0.212 | 0.984 ± 0.083 | ~ 20 hrs | – | – | – | significant decline | – | no significant increase | – | drug associated with the micelles ([2]; 0.5% w/w Pluronic P85): roughly 10%
6 | OC[C@@H](O)[C@@H](O)[C@H](O)[C@H](O)CO [mannitol] | no effect | – | – | 0.994 ± 0.06 | – | ~ 15 hrs | – | 0.968 ± 0.04 | – | no effect | – | – | – | –
